Reference: PMC4109633 (Drug Design, Development and Therapy, 2014)
Marks after values point to notes of the source that are not given here.

What was measured:
G-quadruplex DNA = conditions: cited from earlier work
[1] = system: Salmonella typhimurium TA1535; test: Cytotoxicity in liquid medium; format: cell-based; conditions: mean ± SEM
Method in brief: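 TA1535 was grown in broth microdilution with test compound at 25, 50 or 100 µM. Viability was expressed as % of untreated control (mean ± SEM), triplicate.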

[2] = system: Salmonella typhimurium TA1535; test: Antimutagenicity assay against sodium azide; format: cell-based; conditions: for NaN3 mutagenicity (revertant colonies/plate; mean ± SEM): NaN3 2 μg/plate, spontaneous 29.3±5.3; for Mutant frequency (sodium azide): mutant colonies/viable colonies
Method in brief: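 TA1535 was exposed to test compound at 10 or 20 µM with NaN₃ (2 µg/plate) in two schemes. In pre-exposure, compound and bacteria were shaken 30 min at 37°C before mutagen was added. In co-exposure, bacteria, mutagen and compound were incubated together 30 min at 37°C. Cells were then plated on minimal glucose agar, and revertants counted at 48 h, in triplicate. Mutant frequency = mutant colonies/viable colonies.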

[3] = system: Salmonella typhimurium TA1535; test: Ames Salmonella/microsomal mutagenicity assay; format: cell-based; conditions: presence of S9 mix, spontaneous 67.0±6.1
[4] = system: Salmonella typhimurium TA1535; test: Antimutagenicity assay against benzo[a]pyrene with S9 mix; format: cell-based; conditions: for B[a]P mutagenicity (revertant colonies/plate; mean ± SEM): B[a]P 20 μM + S9 mix, spontaneous 105.0±13.1; for Mutant frequency (benzo[a]pyrene): mutant colonies/viable colonies; for Antimutagenic potential against B[a]P: low concentration investigated

SMILES | Viability at fluoroarylbichalcophene concentrations (% of control) ([1]; 25 μM) | Viability at fluoroarylbichalcophene concentrations (% of control) ([1]; 50 μM) | Viability at fluoroarylbichalcophene concentrations (% of control) ([1]; 100 μM) | NaN3 mutagenicity (revertant colonies/plate; mean ± SEM) ([2]; co-exposure, 10 μM) | Mutant frequency (sodium azide) ([2]; co-exposure, 10 μM) | NaN3 mutagenicity (revertant colonies/plate; mean ± SEM) ([2]; co-exposure, 20 μM) | Mutant frequency (sodium azide) ([2]; co-exposure, 20 μM) | NaN3 mutagenicity (revertant colonies/plate; mean ± SEM) ([2]; pre-exposure, 10 μM) | Mutant frequency (sodium azide) ([2]; pre-exposure, 10 μM) | NaN3 mutagenicity (revertant colonies/plate; mean ± SEM) ([2]; pre-exposure, 20 μM) | Fluoroarylbichalcophene mutagenicity (revertant colonies/plate; mean ± SEM) ([3]; 10 μM) | Fluoroarylbichalcophene mutagenicity (revertant colonies/plate; mean ± SEM) ([3]; 20 μM) | B[a]P mutagenicity (revertant colonies/plate; mean ± SEM) ([4]; co-exposure, 10 μM) | Mutant frequency (benzo[a]pyrene) ([4]; co-exposure, 10 μM) | B[a]P mutagenicity (revertant colonies/plate; mean ± SEM) ([4]; co-exposure, 20 μM) | Mutant frequency (benzo[a]pyrene) ([4]; co-exposure, 20 μM) | B[a]P mutagenicity (revertant colonies/plate; mean ± SEM) ([4]; pre-exposure, 10 μM) | Mutant frequency (benzo[a]pyrene) ([4]; pre-exposure, 10 μM) | B[a]P mutagenicity (revertant colonies/plate; mean ± SEM) ([4]; pre-exposure, 20 μM) | Mutant frequency (benzo[a]pyrene) ([4]; pre-exposure, 20 μM) | further results
N=C(N)c1ccc(-c2ccc(-c3ccc(C(=N)N)o3)o2)cc1 [Compound I, 5′-(4-amidinophenyl)-2,2′-bifuran-5-carboxamidine] | – | – | – | – | – | – | – | – | – | – | – | – | – | – | – | – | – | – | – | – | Recognition of G-quadruplex DNA (G-quadruplex DNA): recognize G-quadruplex DNA
N#Cc1ccc(-c2ccc(-c3cccs3)s2)cc1F [Compound 4e, 4-(2,2′-Bithiophen-5-yl)-2-fluorobenzonitrile] | 104.0±9.9 % of control | 64.7±8.1 ^a % of control | 22.3±2.2 ^a % of control | 36.7±4.7 revertant colonies/plate | 0.66 | 25.0±5.6 revertant colonies/plate | 0.48 | 24.7±3.5 revertant colonies/plate | 0.44 | 21.7±2.1 revertant colonies/plate | 65.3±6.2 revertant colonies/plate | 66.7±6.7 revertant colonies/plate | 282.3±16.6 revertant colonies/plate | 4.28 | 285.0±18.1 revertant colonies/plate | 4.38 | 241.3±11.0 revertant colonies/plate | 3.66 | 201.0±10.5 revertant colonies/plate | 3.09 | Mutant frequency (sodium azide) ([2]; pre-exposure, 20 μM): 0.42; Antimutagenic potential against B[a]P ([4]; co-exposure): no significant activity
Cl.N=C(N)c1ccc(-c2ccc(-c3ccco3)o2)cc1F [Compound 5b, 4-(2,2′-Bifuran-5-yl)-2-fluorobenzamidine hydrochloride salt] | 101.7±11.3 % of control | 62.0±5.5 ^a % of control | 36.7±2.8 ^a % of control | 26.0±2.0 revertant colonies/plate | 0.50 | 21.7±2.5 revertant colonies/plate | 0.43 | 126.7±11.2 revertant colonies/plate | 2.45 | 40.3±6.5 revertant colonies/plate | 68.7±4.0 revertant colonies/plate | 65.0±4.9 revertant colonies/plate | 213.7±15.8 revertant colonies/plate | 3.38 | 166.0±6.6 revertant colonies/plate | 2.58 | 178.0±8.2 revertant colonies/plate | 2.81 | 163.0±7.9 revertant colonies/plate | 2.53 | Mutant frequency (sodium azide) ([2]; pre-exposure, 20 μM): 0.79; Antimutagenic potential against NaN3 ([2]; pre-exposure, only at 20 μM): strong (40% or more reduction means strong antimutagenic activity)
N#Cc1ccc(-c2ccc(-c3cccs3)o2)c(F)c1 [Compound 4c, 3-Fluoro-4-(5-(thiophen-2-yl)furan-2-yl)benzonitrile] | 104.7±11.6 % of control | 61.0±7.0 ^a % of control | 2.7±0.4 ^a % of control | 44.7±6.0 revertant colonies/plate | 0.81 | 40.0±5.0 revertant colonies/plate | 0.78 | 51.0±6.6 revertant colonies/plate | 0.93 | 53.7±9.3 revertant colonies/plate | 65.3±5.4 revertant colonies/plate | 68.7±5.5 revertant colonies/plate | 279.3±19.5 revertant colonies/plate | 4.43 | 269.3±9.0 revertant colonies/plate | 4.41 | 177.0±11.3 revertant colonies/plate | 2.81 | 153.7±7.0 revertant colonies/plate | 2.52 | Antimutagenic potential against B[a]P ([4]; co-exposure): no significant activity
